Measurements as given in ChEMBL document CHEMBL4689842, “EUbOPEN Chemogenomics Library wave 1” (2021).

How the values were obtained:
Type in all cases: toxicity, cell-based
Fibroblast [1] = experiment: Multiplex assay against human fibroblast
How it was run: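 On a CQ1 microscope at 37°C and 5% CO2, live cells were imaged after compound addition. They had been stained at seeding with Hoechst33342, BioTracker Green Microtubule Cytoskeleton Dye, MitoTracker Red and Annexin V Alexa Fluor 680. CellPathfinder machine-learning gating assigned cells to Hoechst high-intensity objects or normal cells, normal cells to healthy, pyknosed or fragmented nuclei, and pyknosed cells to mitotic or apoptotic. Tubulin, mitochondrial-mass and membrane-permeability phenotypes are per cents of healthy-nucleus cells.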

HEK-293T = experiment: Incucyte cell viability with HEK293T; settings: human, 10 µM, compound concentration 10 uM; further: filed as whole numbers so only -1 and 0 and 1 occur
Fibroblast [2] = experiment: Incucyte cell viability with human fibroblast; settings: 10 µM, compound concentration 10 uM; further: filed as whole numbers so only -1 and 0 and 1 occur
U2OS = experiment: Incucyte cell viability with U2OS; settings: human, 10 µM, compound concentration 10 uM; further: filed as whole numbers so only -1 and 0 and 1 occur
[3] = 12 h, 1 µM, compound concentration 1 uM, replicate 1
[4] = 12 h, 1 µM, compound concentration 1 uM, replicate 2
[5] = 12 h, 10 µM, compound concentration 10 uM, replicate 1
[6] = 12 h, 10 µM, compound concentration 10 uM, replicate 2
[7] = 24 h, 1 µM, compound concentration 1 uM, replicate 1
[8] = 24 h, 1 µM, compound concentration 1 uM, replicate 2
[9] = 24 h, 10 µM, compound concentration 10 uM, replicate 1
[10] = 24 h, 10 µM, compound concentration 10 uM, replicate 2
[11] = 6 h, replicate number 1, timepoint 6 hours
[12] = 12 h, replicate number 1, timepoint 12 hours
[13] = 18 h, replicate number 1, timepoint 18 hours
[14] = 24 h, replicate number 1, timepoint 24 hours
[15] = 12 h, replicate number 2, timepoint 12 hours

## Cc1cn(-c2cc(NC(=O)c3ccc4c(c3)CN(c3cncnc3)C[C@@H]4C)cc(C(F)(F)F)c2)cn1
Fibroblast [1]; [3]
  Population Apoptotic (%): 81%
  Population Fragmented Nuclei (%): 31%
  Population Healthy Nuclei (%): 50%
  Population Hoechst High Intensity Objects (%): 15%
  Population Membrane Permeable-Phenotype (%): 7%
  Population Mitochondria Different-Phenotype (%): 4%
  Population Mitotic Cells (%): 18%
  Population Normal (%): 84%
  Population Pyknosed Nuclei (%): 17%
  Population Tubulin-Different-Phenotype (%): 9%
  Total Cell Count: 147
Fibroblast [1]; [4]
  Population Apoptotic (%): 42%
  Population Fragmented Nuclei (%): 58%
  Population Healthy Nuclei (%): 31%
  Population Hoechst High Intensity Objects (%): 30%
  Population Membrane Permeable-Phenotype (%): 0%
  Population Mitochondria Different-Phenotype (%): 9%
  Population Mitotic Cells (%): 57%
  Population Normal (%): 70%
  Population Pyknosed Nuclei (%): 10%
  Population Tubulin-Different-Phenotype (%): 22%
  Total Cell Count: 100
Fibroblast [1]; [5]
  Population Apoptotic (%): 71%
  Population Fragmented Nuclei (%): 33%
  Population Healthy Nuclei (%): 49%
  Population Hoechst High Intensity Objects (%): 13%
  Population Mitochondria Different-Phenotype (%): 5%
  Population Mitotic Cells (%): 28%
  Population Normal (%): 86%
  Population Pyknosed Nuclei (%): 17%
  Population Tubulin-Different-Phenotype (%): 23%
  Total Cell Count: 141
Fibroblast [1]; [6]
  Population Apoptotic (%): 75%
  Population Fragmented Nuclei (%): 67%
  Population Healthy Nuclei (%): 18%
  Population Hoechst High Intensity Objects (%): 36%
  Population Membrane Permeable-Phenotype (%): 10%
  Population Mitochondria Different-Phenotype (%): 50%
  Population Mitotic Cells (%): 25%
  Population Normal (%): 63%
  Population Pyknosed Nuclei (%): 14%
  Population Tubulin-Different-Phenotype (%): 40%
  Total Cell Count: 87
Fibroblast [1]; [7]
  Population Apoptotic (%): 92%
  Population Fragmented Nuclei (%): 35%
  Population Healthy Nuclei (%): 45%
  Population Hoechst High Intensity Objects (%): 19%
  Population Membrane Permeable-Phenotype (%): 11%
  Population Mitochondria Different-Phenotype (%): 1%
  Population Mitotic Cells (%): 7%
  Population Normal (%): 80%
  Population Pyknosed Nuclei (%): 19%
  Population Tubulin-Different-Phenotype (%): 7%
  Total Cell Count: 172
Fibroblast [1]; [8]
  Population Apoptotic (%): 42%
  Population Fragmented Nuclei (%): 51%
  Population Healthy Nuclei (%): 37%
  Population Hoechst High Intensity Objects (%): 28%
  Population Membrane Permeable-Phenotype (%): 13%
  Population Mitochondria Different-Phenotype (%): 8%
  Population Mitotic Cells (%): 57%
  Population Normal (%): 71%
  Population Pyknosed Nuclei (%): 11%
  Population Tubulin-Different-Phenotype (%): 17%
  Total Cell Count: 87
Fibroblast [1]; [9]
  Population Apoptotic (%): 66%
  Population Fragmented Nuclei (%): 36%
  Population Healthy Nuclei (%): 48%
  Population Hoechst High Intensity Objects (%): 16%
  Population Membrane Permeable-Phenotype (%): 3%
  Population Mitochondria Different-Phenotype (%): 10%
  Population Mitotic Cells (%): 33%
  Population Normal (%): 83%
  Population Pyknosed Nuclei (%): 15%
  Population Tubulin-Different-Phenotype (%): 26%
  Total Cell Count: 161
Fibroblast [1]; [10]
  Population Apoptotic (%): 57%
  Population Fragmented Nuclei (%): 66%
  Population Healthy Nuclei (%): 20%
  Population Hoechst High Intensity Objects (%): 36%
  Population Membrane Permeable-Phenotype (%): 9%
  Population Mitochondria Different-Phenotype (%): 18%
  Population Mitotic Cells (%): 42%
  Population Normal (%): 63%
  Population Pyknosed Nuclei (%): 12%
  Population Tubulin-Different-Phenotype (%): 36%
  Total Cell Count: 85
HEK-293T; [11]
  Growth Rate: 0
HEK-293T; [12]
  Growth Rate: 0
HEK-293T; [13]
  Growth Rate: 0
HEK-293T; [14]
  Growth Rate: 0
Fibroblast [2]; 0 h, replicate number 2, timepoint 0 hours
  Growth Rate: 0
Fibroblast [2]; [11]
  Growth Rate: 0
Fibroblast [2]; [12]
  Growth Rate: 0
Fibroblast [2]; [15]
  Growth Rate: 1
Fibroblast [2]; [13]
  Growth Rate: 0
Fibroblast [2]; [14]
  Growth Rate: 0
U2OS; 0 h, replicate number 1, timepoint 0 hours
  Growth Rate: 0
U2OS; [11]
  Growth Rate: 0
U2OS; [12]
  Growth Rate: 0
U2OS; [15]
  Growth Rate: 1
U2OS; [13]
  Growth Rate: 0
U2OS; [14]
  Growth Rate: 0
